Measured values reported in ChEMBL document CHEMBL1143007, “Synthesis and evaluation of 4/5-hydroxy-2,3-diaryl(substituted)-cyclopent-2-en-1-ones as cis-restricted analogues of combretastatin A-4 as novel anticancer agents” (J Med Chem, 2007).
Values after ≈ are worked out from the molar mass of the structure shown.

How the values were obtained:
MIA PaCa-2 = assay: Cytotoxicity against human MiaPaCa2 cells after 72 hrs by MTT assay; format: cell-based; conditions: Homo sapiens, MIA PaCa-2, 72 h; read-out: IC50
Procedure, shortened: (§1)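 MTT assay. Cells seeded at 5000-10 000 per well and incubated at 37 °C in CO₂ with compound at 1-100 µg/mL in triplicate wells for 72 h, then MTT added. Absorbance read at 540 nm; % cytotoxicity = 100 × (1 − treated/control). IC50 obtained by nonlinear regression; NA means IC50 above 100 µg/mL.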

[1] = Cytotoxicity against human PA1 cells after 72 hrs by MTT assay; format: cell-based, PA-1; conditions: Homo sapiens, PA-1, 72 h; read-out: IC50; procedure, shortened: as §1
HT-29 = assay: Cytotoxicity against human HT29 cells after 72 hrs by MTT assay; format: cell-based; conditions: Homo sapiens, HT-29, 72 h; read-out: IC50; procedure, shortened: as §1
KB = assay: Cytotoxicity against human KB cells after 72 hrs by MTT assay; format: cell-based; conditions: Homo sapiens, KB, 72 h; read-out: IC50; procedure, shortened: as §1
L132 = assay: Cytotoxicity against human L132 cells after 72 hrs by MTT assay; format: cell-based; conditions: Homo sapiens, L132, 72 h; read-out: IC50; procedure, shortened: as §1
[2] = Cytotoxicity against human Hep2 cells after 72 hrs by MTT assay; format: cell-based, HEp-2; conditions: Homo sapiens, HEp-2, 72 h; read-out: IC50; procedure, shortened: as §1
DU-145 = assay: Cytotoxicity against human DU145 cells after 72 hrs by MTT assay; format: cell-based; conditions: Homo sapiens, DU-145, 72 h; read-out: IC50; procedure, shortened: as §1
HEK293 = assay: Cytotoxicity against human HEK293 cells after 72 hrs by MTT assay; format: cell-based; conditions: Homo sapiens, HEK293, 72 h; read-out: IC50; procedure, shortened: as §1
[3] = Cytotoxicity against human ECV304 cells after 72 hrs by MTT assay; format: cell-based, ECV-304; conditions: Homo sapiens, ECV-304, 72 h; read-out: IC50; procedure, shortened: as §1

SMILES	IC50 (MIA PaCa-2) [µg/mL]	IC50 [1] [µg/mL]	IC50 (HT-29) [µg/mL]	IC50 (KB) [µg/mL]	IC50 (L132) [µg/mL]	IC50 [2] [µg/mL]	IC50 (DU-145) [µg/mL]	IC50 (HEK293) [µg/mL]	IC50 [3] [µg/mL]
COc1ccc(C2=C(c3cc(OC)c(OC)c(OC)c3)C(=O)C(OC(C)=O)C2)cc1O (stereo not given)	18.5 (≈ 43.2 µM)	6 (≈ 14 µM)	< 1	35 (≈ 81.7 µM)	6 (≈ 14 µM)	> 100	> 100	92 (≈ 215 µM)	> 100
COc1ccc(OC)c(C2=C(c3cc(OC)c(OC)c(OC)c3)/C(=N\O)CC2O[Si](C)(C)C(C)(C)C)c1 (stereo not given)	1 (≈ 1.89 µM)	8.5 (≈ 16 µM)	50 (≈ 94.4 µM)	> 100	> 100	7 (≈ 13.2 µM)	> 100	7 (≈ 13.2 µM)	6 (≈ 11.3 µM)
COc1ccc(C2=C(c3cc(OC)c(OC)c(OC)c3)C(=O)C(O)C2)cc1Cl (stereo not given)	> 100	> 100	< 1	2.5 (≈ 6.18 µM)	< 1	< 1	40 (≈ 98.8 µM)	> 100	20 (≈ 49.4 µM)
COc1ccc(C2=C(c3cc(OC)c(OC)c(OC)c3)/C(=N\O)C(O)C2)cc1OC(C)C (stereo not given)	98 (≈ 221 µM)	61 (≈ 138 µM)	69 (≈ 156 µM)	95 (≈ 214 µM)	75 (≈ 169 µM)	40 (≈ 90.2 µM)	81 (≈ 183 µM)	36.8 (≈ 82.9 µM)	96 (≈ 216 µM)
COc1ccc(C2=C(c3cc(OC)c(OC)c(OC)c3)/C(=N\O)C(O)C2)cc1F (stereo not given)	94 (≈ 233 µM)	> 100	< 1	< 1	< 1	< 1	10 (≈ 24.8 µM)	> 100	43 (≈ 107 µM)
COc1ccc(C2=C(c3cc(OC)c(OC)c(OC)c3)/C(=N\O)C(OC(C)=O)C2)cc1Cl (stereo not given)	10 (≈ 21.6 µM)	37.5 (≈ 81.2 µM)	< 1	50 (≈ 108 µM)	< 1	< 1	17 (≈ 36.8 µM)	32 (≈ 69.3 µM)	8 (≈ 17.3 µM)
COc1ccc(C2=C(c3cc(OC)c(OC)c(OC)c3)C(=O)CC2O)cc1 (stereo not given)	> 100	3.38 (≈ 9.13 µM)	15 (≈ 40.5 µM)		10 (≈ 27 µM)	> 100	18.7 (≈ 50.5 µM)	10 (≈ 27 µM)	> 100
O/N=C1/CC(O)C(c2ccccc2)=C1c1ccccc1 (stereo not given)	> 100	> 100	> 100	> 100	> 100	> 100	> 100	> 100	> 100
CCOC(=O)COc1ccc(C2=C(c3cc(OC)c(OC)c(OC)c3)C(=O)CC2O)cc1 (stereo not given)	> 100	> 100	> 100	> 100	> 100	> 100	> 100	> 100	> 100
C=CCOc1cc(C2=C(c3cc(OC)c(OC)c(OC)c3)C(=O)C(O)C2)ccc1OC (stereo not given)	> 100	> 100	> 100	> 100	> 100	> 100	> 100	> 100	> 100
COC(=O)c1cc(C2=C(c3cc(OC)c(OC)c(OC)c3)C(=O)CC2O[Si](C)(C)C(C)(C)C)ccc1OC (stereo not given)	> 100	> 100	> 100	> 100	> 100	> 100	> 100	> 100	> 100
COc1cc(C2=C(c3ccc(OCC(=O)[O-])cc3)C(O)CC2=O)cc(OC)c1OC.[Na+] (stereo not given)	> 100			> 100		> 100	> 100	> 100	
COc1ccc(C2=C(c3cc(OC)c(OC)c(OC)c3)C(=O)C(OC(C)=O)C2)cc1F (stereo not given)	39.5 (≈ 91.8 µM)	> 100	< 1	33 (≈ 76.7 µM)	< 1	< 1	16 (≈ 37.2 µM)	59 (≈ 137 µM)	41 (≈ 95.3 µM)
COc1cc(C2=C(c3cc(C)c(OC)c(C)c3)C(OC(C)=O)CC2=O)cc(OC)c1OC (stereo not given)	> 100	> 100	> 100	> 100	> 100	> 100	> 100	> 100	> 100
COCOc1cc(C2=C(c3cc(OC)c(OC)c(OC)c3)C(=O)CC2O[Si](C)(C)C(C)(C)C)ccc1OC (stereo not given)	50 (≈ 91.8 µM)	13.5 (≈ 24.8 µM)	43 (≈ 78.9 µM)	33 (≈ 60.6 µM)	32 (≈ 58.7 µM)	12 (≈ 22 µM)	34 (≈ 62.4 µM)	> 100	40 (≈ 73.4 µM)
COc1ccc(C2=C(c3cc(OC)c(OC)c(OC)c3)C(=O)CC2O[Si](C)(C)C(C)(C)C)cc1 (stereo not given)	> 100	> 100	> 100	> 100	> 100	> 100	> 100	> 100	> 100
COc1ccc(OC)c(C2=C(c3cc(OC)c(OC)c(OC)c3)C(=O)CC2O[Si](C)(C)C(C)(C)C)c1 (stereo not given)	> 100	17 (≈ 33 µM)	5 (≈ 9.71 µM)	10 (≈ 19.4 µM)	100 (≈ 194 µM)	19 (≈ 36.9 µM)	100 (≈ 194 µM)	9.5 (≈ 18.5 µM)	6.5 (≈ 12.6 µM)
CC(=O)OC1C/C(=N/O)C(c2ccccc2)=C1c1ccccc1 (stereo not given)	4.5 (≈ 14.6 µM)	> 100	> 100	9 (≈ 29.3 µM)	> 100	> 100	> 100	92.3 (≈ 300 µM)	> 100
COc1ccc(C2=C(c3cc(OC)c(OC)c(OC)c3)C(=O)C(OC(C)=O)C2)cc1 (stereo not given)	< 1	< 1	< 1	72 (≈ 175 µM)	> 100	18 (≈ 43.6 µM)	> 100		18 (≈ 43.6 µM)
COc1cc(C2=C(c3cc(C)c(OC)c(C)c3)C(O[Si](C)(C)C(C)(C)C)CC2=O)cc(OC)c1OC (stereo not given)		32 (≈ 62.4 µM)	10 (≈ 19.5 µM)	40 (≈ 78 µM)	> 100	26 (≈ 50.7 µM)	> 100	29 (≈ 56.6 µM)	15 (≈ 29.3 µM)
COc1ccc(C2=C(c3cc(OC)c(OC)c(OC)c3)/C(=N\O)C(OC(C)=O)C2)cc1 (stereo not given)	< 1	< 1	1 (≈ 2.34 µM)	69 (≈ 161 µM)		100 (≈ 234 µM)	> 100	25.6 (≈ 59.9 µM)	> 100
COc1ccc(C2=C(c3cc(OC)c(OC)c(OC)c3)C(=O)C(OC(C)=O)C2)cc1NC=O (stereo not given)	2 (≈ 4.39 µM)	5 (≈ 11 µM)	< 1	8 (≈ 17.6 µM)	2 (≈ 4.39 µM)	3.27 (≈ 7.18 µM)	> 100	4.16 (≈ 9.13 µM)	
COc1ccc(C2=C(c3cc(OC)c(OC)c(OC)c3)/C(=N\O)CC2O[Si](C)(C)C(C)(C)C)cc1OC (stereo not given)	15 (≈ 28.3 µM)		20 (≈ 37.8 µM)	15 (≈ 28.3 µM)	60 (≈ 113 µM)	32 (≈ 60.4 µM)	60 (≈ 113 µM)	70 (≈ 132 µM)	36 (≈ 68 µM)
COc1ccc(C2=C(c3cc(OC)c(OC)c(OC)c3)/C(=N\O)CC2O)cc1 (stereo not given)	> 100	2.35 (≈ 6.1 µM)	15 (≈ 38.9 µM)		11 (≈ 28.5 µM)	> 100	34.2 (≈ 88.9 µM)	> 100	> 100
